Data on 6 compounds can be found in ChEMBL document CHEMBL1137816, “New polyhydroxylated pyrrolidine, piperidine, and pyrrolizidine alkaloids from Scilla sibirica” (J Nat Prod, 2002).

The structures appear in SMILES notation. Activity calls are given as the source filed them. The calls are words filed in the database; no cut-off is given here.

By inhibition is commonly meant the change of the read-out against control, counted positive when it falls. As a reminder, the IC50 is the concentration needed to halve the response being measured.

Assay [1] concerns the target Lysosomal alpha-glucosidase (Rattus norvegicus) (UniProt Q6P7A9). The assay can be described thus: Inhibition of rat intestinal maltase assessed as D-glucose release at 1000 uM after 30 mins by Glucose B-test. The procedure, abridged: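 Brush border membranes from rat small intestine served as the enzyme source, with maltose substrate at pH 5.8. Incubation with inhibitor was 30 min at 37 °C. Released D-glucose was measured colorimetrically by Glucose B-test.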

The next assay deals with Beta-glucosidase A (Caldicellulosiruptor saccharolyticus, UniProt P10482). The assay is described as follows: Inhibition of Caldocellum saccharolyticum beta-glucosidase assessed as p-nitrophenol release after 30 mins measured spectrometrically at 400 nm.
The next assay addresses T1, Beta-galactosidase (Bos taurus, UniProt Q58D55).
T1 sequence (Q58D55 whole entry): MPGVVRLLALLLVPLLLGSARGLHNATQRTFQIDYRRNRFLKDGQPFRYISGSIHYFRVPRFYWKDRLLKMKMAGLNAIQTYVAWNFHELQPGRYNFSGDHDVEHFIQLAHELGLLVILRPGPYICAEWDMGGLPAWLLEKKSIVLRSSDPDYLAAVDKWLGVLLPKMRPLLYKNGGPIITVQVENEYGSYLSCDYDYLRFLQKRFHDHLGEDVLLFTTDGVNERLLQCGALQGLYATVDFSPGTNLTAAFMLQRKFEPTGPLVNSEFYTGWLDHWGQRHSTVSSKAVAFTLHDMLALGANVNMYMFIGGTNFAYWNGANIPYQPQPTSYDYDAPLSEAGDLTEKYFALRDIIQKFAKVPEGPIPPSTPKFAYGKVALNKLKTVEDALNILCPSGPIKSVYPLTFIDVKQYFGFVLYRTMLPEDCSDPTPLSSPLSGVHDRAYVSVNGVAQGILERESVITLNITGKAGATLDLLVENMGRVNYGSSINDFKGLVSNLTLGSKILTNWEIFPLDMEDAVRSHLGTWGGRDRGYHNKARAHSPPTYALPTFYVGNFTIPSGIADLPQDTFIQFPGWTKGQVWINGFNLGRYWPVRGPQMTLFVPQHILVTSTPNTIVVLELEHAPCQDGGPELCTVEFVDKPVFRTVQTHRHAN
The assay can be described thus: Inhibition of bovine liver beta-galactosidase assessed as p-nitrophenol release after 30 mins by spectrophotometry. Put shortly: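 Bovine liver enzyme at pH 6.8 with the appropriate p-nitrophenyl glycoside. Incubated with inhibitor 30 min at 37 °C, quenched with 400 mM Na2CO3, and released p-nitrophenol read at 400 nm.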

The target in assay [2] is Lysosomal alpha-glucosidase (Rattus norvegicus) (UniProt Q6P7A9). The assay is described as follows: Inhibition of rat liver lysosome alpha-glucosidase assessed as p-nitrophenol release at 1000 uM after 30 mins measured spectrometrically at 400 nm.
Assay [3] is described as follows: Inhibition of Penicillium decumbens alpha-L-rhamnosidase assessed as p-nitrophenol release after 30 mins by spectrophotometry. Put shortly:
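Penicillium decumbens enzyme assayed at pH 4.5 with the appropriate p-nitrophenyl glycoside. Substrate, diluted enzyme and inhibitor were incubated 30 min at 37 °C, then stopped with 400 mM Na2CO3. Released p-nitrophenol was read at 400 nm.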

In a further assay the target is Alpha-glucosidase MAL12 (Saccharomyces cerevisiae S288c, UniProt P53341). The assay can be described thus: Inhibition of yeast alpha-glucosidase assessed as p-nitrophenol release after 30 mins measured at 400 nm.
The test system of a further assay is Oryza sativa. The assay can be described thus: Inhibition of rice alpha-glucosidase assessed as D-glucose release at 1000 uM after 10 mins by Glucose B-test. Put shortly:
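Rice α-glucosidase was assayed with maltose as substrate at the enzyme's optimum pH. Incubation with inhibitor was 10 min at 37 °C. Released D-glucose was determined colorimetrically by Glucose B-test.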

For the next assay, the target named is T2, Beta-mannosidase (Rattus norvegicus, UniProt Q4FZV0).
T2 sequence (Q4FZV0 whole entry): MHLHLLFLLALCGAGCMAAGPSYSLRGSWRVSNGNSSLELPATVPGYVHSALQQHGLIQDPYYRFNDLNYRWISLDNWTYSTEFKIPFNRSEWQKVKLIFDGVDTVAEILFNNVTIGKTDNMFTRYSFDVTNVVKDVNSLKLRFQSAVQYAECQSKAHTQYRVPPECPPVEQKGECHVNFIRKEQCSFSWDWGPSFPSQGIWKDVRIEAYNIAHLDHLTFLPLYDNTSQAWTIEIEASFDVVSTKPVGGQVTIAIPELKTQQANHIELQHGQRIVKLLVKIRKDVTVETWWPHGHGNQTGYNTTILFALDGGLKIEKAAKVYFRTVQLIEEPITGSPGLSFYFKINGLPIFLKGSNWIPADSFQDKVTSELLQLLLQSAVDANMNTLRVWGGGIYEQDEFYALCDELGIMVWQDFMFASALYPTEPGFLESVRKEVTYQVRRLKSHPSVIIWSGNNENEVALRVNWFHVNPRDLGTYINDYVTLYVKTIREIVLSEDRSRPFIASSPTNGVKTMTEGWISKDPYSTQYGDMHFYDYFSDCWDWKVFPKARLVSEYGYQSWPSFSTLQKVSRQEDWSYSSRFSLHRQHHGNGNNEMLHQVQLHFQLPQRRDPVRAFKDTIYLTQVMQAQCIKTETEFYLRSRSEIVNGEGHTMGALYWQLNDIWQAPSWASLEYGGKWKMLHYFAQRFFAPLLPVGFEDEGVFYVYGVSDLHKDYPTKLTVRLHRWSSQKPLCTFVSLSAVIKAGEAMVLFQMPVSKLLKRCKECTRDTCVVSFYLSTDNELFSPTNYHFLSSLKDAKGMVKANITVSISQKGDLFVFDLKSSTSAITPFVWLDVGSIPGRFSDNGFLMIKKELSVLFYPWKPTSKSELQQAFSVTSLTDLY
The assay is described as follows: Inhibition of rat epididymis beta-mannosidase assessed as p-nitrophenol release after 30 mins by spectrophotometry. The procedure, abridged:
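Source was rat epididymal fluid purified from epididymis. Assayed at pH 5.2 with p-nitrophenyl-β-D-mannoside, incubated with inhibitor 30 min at 37 °C. Stopped with 400 mM Na2CO3; p-nitrophenol read at 400 nm.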

Assay [4] is described as follows: Inhibition of rice alpha-glucosidase assessed as D-glucose release after 10 mins by Glucose B-test. Also noted: species or system Oryza sativa. Put shortly:
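Rice enzyme with maltose as substrate at the enzyme's optimum pH. Incubation with inhibitor ran 10 min at 37 °C. Released D-glucose determined colorimetrically with a glucose test kit.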

The target of assay [5] is Lysosomal alpha-glucosidase (Rattus norvegicus, UniProt Q6P7A9). The assay can be described thus: Inhibition of rat liver lysosome alpha-glucosidase assessed as p-nitrophenol release after 30 mins measured spectrometrically at 400 nm.
In assay [6] the target is T3, Beta-mannosidase (Rattus norvegicus) (UniProt Q4FZV0).
T3 sequence (whole entry): T2 sequence (Q4FZV0 whole entry)
The assay is described as follows: Inhibition of rat epididymis beta-mannosidase assessed as p-nitrophenol release at 1000 uM after 30 mins by spectrophotometry. The procedure, abridged:
(§1)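 p-Nitrophenyl glycoside substrates: Penicillium decumbens α-L-rhamnosidase at pH 4.5, bovine epididymis α-L-fucosidase at pH 5.5, bovine liver β-galactosidase at pH 6.8. β-Mannosidase came from rat epididymal fluid purified from epididymis, with p-nitrophenyl-β-D-mannoside at pH 5.2. Enzyme, substrate and inhibitor were incubated 30 min at 37 °C. The reaction was stopped with 400 mM Na2CO3, and p-nitrophenol was read at 400 nm.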

For assay [7], the target named is T4, Tissue alpha-L-fucosidase (Bos taurus) (UniProt Q2KIM0).
T4 sequence (whole entry): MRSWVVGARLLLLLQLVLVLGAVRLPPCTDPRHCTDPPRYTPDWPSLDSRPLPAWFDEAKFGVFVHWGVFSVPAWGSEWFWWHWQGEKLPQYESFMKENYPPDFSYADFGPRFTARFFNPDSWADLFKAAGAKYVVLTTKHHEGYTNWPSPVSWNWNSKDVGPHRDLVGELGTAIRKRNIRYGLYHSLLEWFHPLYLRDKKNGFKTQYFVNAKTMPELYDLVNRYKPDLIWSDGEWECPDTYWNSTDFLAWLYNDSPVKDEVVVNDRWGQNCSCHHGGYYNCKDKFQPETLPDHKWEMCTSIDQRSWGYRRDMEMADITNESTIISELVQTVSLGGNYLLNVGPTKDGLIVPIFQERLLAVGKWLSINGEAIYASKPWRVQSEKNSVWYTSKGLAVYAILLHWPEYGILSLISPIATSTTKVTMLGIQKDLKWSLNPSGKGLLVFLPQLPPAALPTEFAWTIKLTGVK
The assay can be described thus: Inhibition of bovine epididymis alpha-L-fucosidase assessed as p-nitrophenol release at 1000 uM after 30 mins by spectrophotometry. Put shortly: as §1

For assay [8], the target named is Oligo-1,6-glucosidase IMA1 (Saccharomyces cerevisiae S288c) (UniProt P53051). The assay can be described thus: Inhibition of yeast alpha-glucosidase assessed as p-nitrophenol release at 1000 uM after 30 mins measured spectrometrically at 400 nm.
In the next assay the test system is Penicillium decumbens. The assay can be described thus: Inhibition of Penicillium decumbens alpha-L-rhamnosidase assessed as p-nitrophenol release at 1000 uM by spectrophotometry. Put shortly:
as §1

Assay [9] addresses T5, Beta-galactosidase (Bos taurus) (UniProt Q58D55).
T5 sequence (whole entry): T1 sequence (Q58D55 whole entry)
The assay can be described thus: Inhibition of bovine liver beta-galactosidase assessed as p-nitrophenol release at 1000 uM after 30 mins by spectrophotometry. The procedure, abridged: as §1

The target in assay [10] is T6, Tissue alpha-L-fucosidase (Bos taurus, UniProt Q2KIM0).
T6 sequence (Q2KIM0 whole entry): T4 sequence (whole entry)
The assay can be described thus: Inhibition of bovine epididymis alpha-L-fucosidase assessed as p-nitrophenol release after 30 mins by spectrophotometry. The procedure, abridged: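 Enzyme from bovine epididymis, run at pH 5.5 with the appropriate p-nitrophenyl glycoside substrate. Enzyme, substrate and inhibitor incubated together 30 min at 37 °C. Reaction stopped by adding 400 mM Na2CO3; p-nitrophenol measured spectrometrically at 400 nm.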

Assay [11] addresses Lactase/phlorizin hydrolase (Rattus norvegicus, UniProt Q02401). The assay can be described thus: Inhibition of rat intestinal lactase assessed as p-nitrophenol release after 30 mins by spectrophotometry.
Assay [12] has as its target Lysosomal alpha-glucosidase (Rattus norvegicus) (UniProt Q6P7A9). The assay can be described thus: Inhibition of rat liver lysosome alpha-glucosidase assessed as D-glucose release at 1000 uM after 30 mins by Glucose B-test.
Assay [13] can be described thus: Inhibition of rat intestinal amyloglucosidase.
For assay [14], the target named is Oligo-1,6-glucosidase IMA1 (Saccharomyces cerevisiae S288c) (UniProt P53051). The assay is described as follows: Inhibition of yeast alpha-glucosidase assessed as D-glucose release at 1000 uM after 30 mins by Glucose B-test.

Lysosomal alpha-glucosidase (Rattus norvegicus), sequence (Q6P7A9 whole entry): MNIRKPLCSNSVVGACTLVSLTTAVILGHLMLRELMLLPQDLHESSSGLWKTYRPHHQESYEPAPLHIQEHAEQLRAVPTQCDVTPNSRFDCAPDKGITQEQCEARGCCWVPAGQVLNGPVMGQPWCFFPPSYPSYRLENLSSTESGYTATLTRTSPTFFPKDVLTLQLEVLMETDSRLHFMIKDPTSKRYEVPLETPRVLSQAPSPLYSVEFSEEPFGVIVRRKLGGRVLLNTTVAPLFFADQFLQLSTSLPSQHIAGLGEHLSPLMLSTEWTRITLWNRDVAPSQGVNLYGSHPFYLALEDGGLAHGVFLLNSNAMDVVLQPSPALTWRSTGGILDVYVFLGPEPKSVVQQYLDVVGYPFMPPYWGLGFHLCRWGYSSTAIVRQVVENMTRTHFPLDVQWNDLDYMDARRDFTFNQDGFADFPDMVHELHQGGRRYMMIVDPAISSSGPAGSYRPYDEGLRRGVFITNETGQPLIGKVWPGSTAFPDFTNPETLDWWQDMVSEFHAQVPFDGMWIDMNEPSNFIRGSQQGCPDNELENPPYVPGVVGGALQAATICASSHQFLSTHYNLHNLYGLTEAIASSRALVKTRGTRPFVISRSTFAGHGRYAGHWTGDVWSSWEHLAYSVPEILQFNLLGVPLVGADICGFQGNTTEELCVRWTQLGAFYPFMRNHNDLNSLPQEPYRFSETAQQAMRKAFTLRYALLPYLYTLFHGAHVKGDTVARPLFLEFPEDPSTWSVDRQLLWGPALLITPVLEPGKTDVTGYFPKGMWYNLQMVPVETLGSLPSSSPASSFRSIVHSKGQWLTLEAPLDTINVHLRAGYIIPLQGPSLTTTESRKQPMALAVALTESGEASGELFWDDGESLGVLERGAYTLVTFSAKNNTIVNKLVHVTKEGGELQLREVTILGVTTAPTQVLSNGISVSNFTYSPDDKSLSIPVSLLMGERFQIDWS
Oligo-1,6-glucosidase IMA1 (Saccharomyces cerevisiae S288c), sequence (P53051 whole entry): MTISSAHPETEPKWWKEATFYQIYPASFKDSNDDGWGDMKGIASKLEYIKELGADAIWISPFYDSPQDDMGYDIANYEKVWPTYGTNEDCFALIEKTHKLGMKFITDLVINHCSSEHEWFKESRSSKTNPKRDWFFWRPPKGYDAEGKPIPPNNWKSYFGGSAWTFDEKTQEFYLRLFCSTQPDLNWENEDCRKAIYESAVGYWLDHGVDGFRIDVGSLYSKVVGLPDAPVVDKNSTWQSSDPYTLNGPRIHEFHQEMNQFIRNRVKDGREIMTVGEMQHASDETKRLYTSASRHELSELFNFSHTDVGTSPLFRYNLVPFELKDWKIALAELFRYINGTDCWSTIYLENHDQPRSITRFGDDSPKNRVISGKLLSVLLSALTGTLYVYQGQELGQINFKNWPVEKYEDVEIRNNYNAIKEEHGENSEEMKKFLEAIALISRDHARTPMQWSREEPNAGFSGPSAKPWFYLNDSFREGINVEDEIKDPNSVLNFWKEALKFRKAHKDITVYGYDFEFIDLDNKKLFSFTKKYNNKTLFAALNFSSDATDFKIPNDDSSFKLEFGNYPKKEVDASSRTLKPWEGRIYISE
Beta-glucosidase A, sequence (P10482 whole entry): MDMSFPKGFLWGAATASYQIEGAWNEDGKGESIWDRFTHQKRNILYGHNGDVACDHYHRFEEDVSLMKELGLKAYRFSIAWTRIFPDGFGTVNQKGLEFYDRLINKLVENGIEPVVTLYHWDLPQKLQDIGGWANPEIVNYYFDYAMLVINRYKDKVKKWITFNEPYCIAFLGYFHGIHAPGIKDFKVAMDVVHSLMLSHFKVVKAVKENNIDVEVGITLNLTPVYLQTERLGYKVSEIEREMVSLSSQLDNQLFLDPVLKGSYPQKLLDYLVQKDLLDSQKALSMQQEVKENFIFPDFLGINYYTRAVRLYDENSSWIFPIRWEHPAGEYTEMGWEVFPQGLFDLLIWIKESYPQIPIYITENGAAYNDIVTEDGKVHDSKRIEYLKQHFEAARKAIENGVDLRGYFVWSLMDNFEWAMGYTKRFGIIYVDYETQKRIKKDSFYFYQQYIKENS
Lysosomal alpha-glucosidase, sequence (Q6P7A9 whole entry): as the sequence (Q6P7A9 whole entry) above
Lactase/phlorizin hydrolase, sequence (Q02401 868-1928 limits assumed): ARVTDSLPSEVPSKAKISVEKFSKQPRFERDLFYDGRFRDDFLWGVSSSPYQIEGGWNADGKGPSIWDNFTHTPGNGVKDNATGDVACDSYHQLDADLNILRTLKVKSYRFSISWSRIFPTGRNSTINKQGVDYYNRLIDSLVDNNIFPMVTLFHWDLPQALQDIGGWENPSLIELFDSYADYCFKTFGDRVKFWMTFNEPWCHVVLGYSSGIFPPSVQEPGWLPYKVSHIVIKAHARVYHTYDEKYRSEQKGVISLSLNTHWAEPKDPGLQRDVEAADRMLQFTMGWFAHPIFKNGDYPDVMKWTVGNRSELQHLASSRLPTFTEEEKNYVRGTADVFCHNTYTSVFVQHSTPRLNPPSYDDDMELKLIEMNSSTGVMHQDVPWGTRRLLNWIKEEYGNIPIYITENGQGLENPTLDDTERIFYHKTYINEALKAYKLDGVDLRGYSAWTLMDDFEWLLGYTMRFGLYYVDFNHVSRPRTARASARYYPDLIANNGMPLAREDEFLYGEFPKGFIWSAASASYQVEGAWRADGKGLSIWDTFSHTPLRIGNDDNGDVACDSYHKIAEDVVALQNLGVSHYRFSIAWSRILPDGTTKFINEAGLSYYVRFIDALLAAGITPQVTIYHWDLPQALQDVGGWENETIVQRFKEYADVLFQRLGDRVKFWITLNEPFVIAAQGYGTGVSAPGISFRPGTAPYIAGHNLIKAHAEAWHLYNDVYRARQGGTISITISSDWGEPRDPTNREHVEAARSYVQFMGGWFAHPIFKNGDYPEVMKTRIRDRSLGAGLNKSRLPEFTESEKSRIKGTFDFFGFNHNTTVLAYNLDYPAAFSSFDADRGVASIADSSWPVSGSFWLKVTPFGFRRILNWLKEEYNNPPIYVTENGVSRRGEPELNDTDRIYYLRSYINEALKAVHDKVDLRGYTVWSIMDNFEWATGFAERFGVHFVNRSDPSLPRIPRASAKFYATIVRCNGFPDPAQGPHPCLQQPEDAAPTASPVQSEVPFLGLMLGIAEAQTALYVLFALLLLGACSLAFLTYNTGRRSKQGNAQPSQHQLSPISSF
Alpha-glucosidase MAL12, sequence (P53341 whole entry): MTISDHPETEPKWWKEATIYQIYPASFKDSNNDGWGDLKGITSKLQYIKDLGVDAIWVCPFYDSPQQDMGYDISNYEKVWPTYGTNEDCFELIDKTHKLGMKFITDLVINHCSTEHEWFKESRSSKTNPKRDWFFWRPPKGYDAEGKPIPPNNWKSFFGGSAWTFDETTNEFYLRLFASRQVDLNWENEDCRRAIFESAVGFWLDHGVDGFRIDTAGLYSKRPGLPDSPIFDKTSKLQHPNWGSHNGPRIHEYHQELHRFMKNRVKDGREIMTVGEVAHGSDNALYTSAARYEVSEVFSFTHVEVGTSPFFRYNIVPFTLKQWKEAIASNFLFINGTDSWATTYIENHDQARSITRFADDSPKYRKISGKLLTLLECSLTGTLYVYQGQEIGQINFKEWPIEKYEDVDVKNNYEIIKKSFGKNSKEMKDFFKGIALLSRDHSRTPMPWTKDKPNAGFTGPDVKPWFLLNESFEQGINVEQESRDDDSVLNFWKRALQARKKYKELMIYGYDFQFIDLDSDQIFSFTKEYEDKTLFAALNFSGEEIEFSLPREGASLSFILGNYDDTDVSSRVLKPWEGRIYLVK

For `OCC[C@H]1N[C@H](CO)[C@@H](O)[C@@H]1O`, the inhibition (in assay [1]; in [2]; in the assay on Oryza sativa) was below 50% in each case. In addition, the IC50 turned out to be 350 µM on Beta-glucosidase A; 88 µM at Beta-galactosidase; 94 µM in [3]; 250 µM at Alpha-glucosidase MAL12; 320 µM on Beta-mannosidase.
As to `C[C@H]1N[C@H](CO)[C@@H](O)[C@H](O)[C@H]1O`, the IC50 in assay [4] stood at 8 µM; in assay [5], 19 µM; at Beta-galactosidase, 260 µM; in assay [3], 94 µM. Besides, the inhibition in [6], in assay [7] and in [8] was below 50% in each case.
`OCC[C@H]1N[C@@H](CO)[C@H](O)[C@H]1O`: the inhibition (in the assay on Penicillium decumbens; in assay [9]; in assay [6]; in the assay on Oryza sativa; in [8]) was below 50% in each case. The IC50 in assay [10] turned out to be 840 µM.
`C[C@@H]1C[C@@H](O)[C@@H]2[C@H](O)[C@H](O)[C@@H](CO)N21` [HYACINTHACINE B3]: the result (in the assay on Penicillium decumbens; in assay [1]; in [9]; with Oryza sativa; in [7]; in [12]) was inactive. The outcome in [14] was inactive. In addition, the IC50 in assay [11] is 18 µM; in [13], 51 µM.
Turning to `C[C@@H]1C[C@H](O)[C@@H]2[C@@H](O)[C@H](O)[C@@H](CO)N21` (relative stereo) [HYACINTHACINE B4], the result (in the assay on Penicillium decumbens; in [1]; in assay [9]; in the assay with Oryza sativa; in assay [7]; in assay [12]) was inactive. Besides, the result in assay [14] was inactive. The IC50 in assay [10] came to 23 µM; in [13], 89 µM.
In the case of `OCC[C@H]1N[C@H](CO)[C@@H](O)[C@@H]1O[C@@H]1O[C@H](CO)[C@@H](O)[C@H](O)[C@@H]1O`, the inhibition (in [1]; in [2]; in the assay with Oryza sativa; in assay [8]) was below 50% each time. The IC50 on Beta-mannosidase was 160 µM; in assay [10] it was 78 µM.
